# Measured values published in ChEMBL document CHEMBL1154693, “Discovery of trans-4-[1-[[2,5-Dichloro-4-(1-methyl-3-indolylcarboxamido)phenyl]acetyl]-(4S)-methoxy-(2S)-pyrrolidinylmethoxy]cyclohexanecarboxylic acid: an orally active, selective very late antigen-4 antagonist” (J Med Chem, 2009).
# Tests used:
# [1] = Cmax in cynomolgus monkey at 0.5 mg/kg, po; type: ADME, organism-based, Macaca fascicularis; design: dose 0.5 mg/kg, route oral; settings: in vivo
# Procedure, shortened: (§1)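 Female cynomolgus monkeys (3.5-4 kg), fasted 18 h, three per group. Dose 0.5 mg/kg, oral as suspension in 0.5% MC or iv in saline with 3 equiv NaOH. Blood sampled from 0.08 (iv) or 0.25 (po) up to 24 h, food after 4 h; plasma LC/MS/MS, noncompartmental analysis.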
# [2] = Cmax in Beagle dog at 0.5 mg/kg, po; type: ADME, organism-based, Canis lupus familiaris; design: dose 0.5 mg/kg, route oral; settings: in vivo
# Procedure, shortened: (§2)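 Male beagle dogs (10-12 kg), fasted 18 h, three per group; cassette dosing 0.5 mg/kg in 0.5% MC with 3 equiv NaOH (po) or saline with 3 equiv NaOH (iv). Blood taken 0.08 (iv) or 0.25 (po) to 24 h, fed after 4 h; plasma assayed by LC/MS/MS, noncompartmental analysis.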
# [3] = AUC in Beagle dog at 0.5 mg/kg, po; type: ADME, organism-based, Canis lupus familiaris; design: dose 0.5 mg/kg, route oral; settings: plasma; procedure, shortened: as §2
# Mus musculus [4] = test: Antiinflammatory activity in Ascaris suum antigen-induced BALB/c AnNCrj mouse asthma model assessed as inhibition of eosinophil infiltration in BAL fluid at 5 mg.kg, po bid administered 15 mins before and 8, 24 and 32 hrs after antigen challenge measured 48 hrs after antigen challenge; type: functional
# Procedure, shortened: (§3)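 Female BALB/c AnNCrj mice given cyclophosphamide 150 mg/kg po (day 0), sensitized ip with Ascaris suum extract plus alum on days 2 and 14, challenged intratracheally day 22. Compound in 0.5% MC/0.03% Tween 80 po 15 min before and 8, 24, 32 h after challenge; BAL at 48 h, eosinophils from total count times Wright-stained differential.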
# [5] = molecular target: Intercellular adhesion molecule (ICAM-1), Integrin alpha-L/beta-2 (Homo sapiens) (UniProt P20701+P05362+P05107); test: Inhibition of europium labeled human ICAM1 binding to human integrin alphaLbeta2 receptor at 162 uM by protein/protein binding assay; type: protein-complex assay
# Procedure, shortened: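 Membrane-bound human LFA-1 immobilized at 1 μg/mL overnight at 4 °C, then blocked with BSA. Compound added with 2 nM Eu-labeled human ICAM-1 D1D5-IgG in 5% DMSO and bound for 2 h at room temperature; plates washed and Eu fluorescence read by time-resolved fluorometry.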
# Integrin alpha-4/beta-1 [6] = molecular target: T1, Integrin alpha-4/beta-1 (Homo sapiens, UniProt P05556+P13612); test: Inhibition of europium labeled human VCAM1/Fc chimera binding to human VLA-4 alpha-4-beta-1 expressed in Chinese hamster 4B4 cells by fluorimetric assay; type: cell-based
# Integrin alpha-4/beta-1 [7] = molecular target: T1, Integrin alpha-4/beta-1; test: Inhibition of europium labeled human VCAM1/Fc chimera binding to human VLA-4 alpha-4-beta-1 expressed in Chinese hamster 4B4 cells in presence of 3% HSA by fluorimetric assay; type: cell-based
# Procedure, shortened: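 CHO-K1 4B4 cells transfected with human α4 and β1, plated at 3 × 10⁵ cells/mL and cultured 2 days, washed with HEPES pH 7.5 buffer containing Ca, Mg, Mn. Compound plus Eu-labeled human VCAM-1/Fc (final 1 nM), with or without human serum albumin, 60 min at room temperature; washed, Eu time-resolved fluorescence read; duplicates.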
# [8] = AUC in cynomolgus monkey at 0.5 mg/kg, iv; type: ADME, organism-based, Macaca fascicularis; design: dose 0.5 mg/kg, route intravenous; settings: plasma; procedure, shortened: as §1
# [9] = Oral bioavailability in Sprague-Dawley rat at 1 mg/kg, po; type: ADME, organism-based; settings: in vivo
# Procedure, shortened: (§4)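 Male Sprague-Dawley rats (7 weeks), fasted 18 h, four per group. 1 mg/kg oral in 0.5% MC or iv in saline, each with 3 equiv NaOH. Plasma drawn at 0.08 (iv) or 0.25 (po), 0.5, 1, 2 and 6 h; LC/MS/MS quantitation, noncompartmental parameters.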
# [10] = AUC in cynomolgus monkey at 0.5 mg/kg, po; type: ADME, organism-based, Macaca fascicularis; design: dose 0.5 mg/kg, route oral; settings: plasma; procedure, shortened: as §1
# [11] = Drug level in BALB/c mouse serum at 10 mg/kg, po after 15 mins; type: ADME, organism-based; design: dose 10 mg/kg, route oral; settings: read-out: Drug uptake
# Procedure, shortened: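 Serum (final 0.01-10%) assayed in the VLA-4/VCAM-1 binding assay, and concentration estimated from a calibration curve of compound spiked into untreated mouse serum.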
# Mus musculus [12] = test: Antiinflammatory activity in Ascaris suum antigen-induced BALB/c AnNCrj mouse asthma model assessed as inhibition of eosinophil infiltration in BAL fluid orally administered twice daily 15 mins before and 8, 24 and 32 hrs after antigen challenge measured 48 hrs after antigen challenge; type: functional, organism-based; procedure, shortened: as §3
# [13] = molecular target: Integrin alpha-4/beta-7 (Homo sapiens) (UniProt P13612+P26010); test: Inhibition of MAdCAM1 binding to integrin alpha4beta7 receptor in human RPMI8866 cells at 16 uM by cell/protein binding assay; type: cell-based
# Procedure, shortened: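 RPMI8866 human B cells (α4β7+, β1−) at 1.2 × 10⁶/well in HEPES buffer containing BSA, DTPA, Ca, Mg and Mn, mixed with compound (final 10 μg/mL to 1 ng/mL) and Eu-MAdCAM-1 (final 1 nM) for 1 h at room temperature. Free ligand removed by centrifugation and washing; time-resolved fluorescence measured.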
# Mus musculus [14] = test: Toxicity in BALB/c AnNCrj mouse assessed as induction of hepatic injury at 200 mg/kg, po for 2 days; type: organism-based; design: dose 200 mg/kg, route oral; settings: in vivo, 48 h
# Procedure, shortened: (§5)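 Mice dosed iv at 50 mg/kg or orally at 25 or 200 (mg/kg)/day for 2 days, then assessed for liver injury.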
# Mus musculus [15] = test: Toxicity in BALB/c AnNCrj mouse assessed as induction of hepatic injury at 50 mg/kg, iv for 2 days; type: organism-based; design: dose 50 mg/kg, route intravenous; settings: in vivo, 48 h; procedure, shortened: as §5
# Cavia porcellus = test: Inhibition of acetylcholine chloride-induced bronchial hyperesponsiveness in ovalbumin challenged guinea pig asthma model administered orally 1 hr before and 2.5 hrs after antigen challenge; type: functional
# Procedure, shortened: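 Hartley guinea pigs (n = 8/group) sensitized with 1% OVA aerosol 10 min/day for 8 days, challenged a week later with 2% OVA aerosol 5 min; metyrapone iv and pyrilamine ip pretreatment. Oral doses 0.8, 2, 5 or 12.5 mg/kg at 1 h before and 2.5 h after challenge. At 22-27.5 h, stepwise ACh aerosol (0.0625-2 mg/mL); PC100ACh from sRaw.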
# [16] = Half life in Beagle dog at 0.5 mg/kg, iv; type: ADME, organism-based, Canis lupus familiaris; design: dose 0.5 mg/kg, route intravenous; settings: in vivo; procedure, shortened: as §2
# [17] = Clearance in Sprague-Dawley rat at 1 mg/kg, iv; type: ADME, organism-based; design: dose 1 mg/kg, route intravenous; settings: in vivo; procedure, shortened: as §4
# [18] = AUC in Beagle dog at 0.5 mg/kg, iv; type: ADME, organism-based, Canis lupus familiaris; design: dose 0.5 mg/kg, route intravenous; settings: plasma; procedure, shortened: as §2
# [19] = Oral bioavailability in Beagle dog at 0.5 mg/kg, po; type: ADME, organism-based, Canis lupus familiaris; settings: in vivo; procedure, shortened: as §2
# [20] = Half life in cynomolgus monkey at 0.5 mg/kg, po; type: ADME, organism-based, Macaca fascicularis; design: dose 0.5 mg/kg, route oral; settings: in vivo; procedure, shortened: as §1
# [21] = Half life in Sprague-Dawley rat at 1 mg/kg, iv; type: ADME, organism-based; design: dose 1 mg/kg, route intravenous; settings: in vivo; procedure, shortened: as §4
# [22] = Volume of distribution at steady state in Beagle dog at 0.5 mg/kg, iv; type: ADME, organism-based, Canis lupus familiaris; design: dose 0.5 mg/kg, route intravenous; settings: in vivo, read-out: Vdss; procedure, shortened: as §2
# [23] = Clearance in Beagle dog at 0.5 mg/kg, iv; type: ADME, organism-based, Canis lupus familiaris; design: dose 0.5 mg/kg, route intravenous; settings: in vivo; procedure, shortened: as §2
# [24] = Volume of distribution at steady state in cynomolgus monkey at 0.5 mg/kg, iv; type: ADME, organism-based, Macaca fascicularis; design: dose 0.5 mg/kg, route intravenous; settings: in vivo, read-out: Vdss; procedure, shortened: as §1
# [25] = Volume of distribution at steady state in Sprague-Dawley rat at 1 mg/kg, iv; type: ADME, organism-based; design: dose 1 mg/kg, route intravenous; settings: in vivo, read-out: Vdss; procedure, shortened: as §4
# [26] = AUC in Sprague-Dawley rat at 1 mg/kg, iv; type: ADME, organism-based; design: dose 1 mg/kg, route intravenous; settings: plasma; procedure, shortened: as §4
# Mus musculus [27] = test: Antiinflammatory activity in Ascaris suum antigen-induced BALB/c AnNCrj mouse asthma model assessed as reduction of acetylcholine chloride-induced bronchial hyperesponsiveness at 12.5 mg/kg, bid administered 15 mins before and 8, 24 and 32 hrs after antigen challenge measured 48 hrs after antigen challenge; type: functional; design: scale not given: the % may be the effect or the level left
# Procedure, shortened: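 Sensitized/challenged BALB/c AnNCrj mice (Ascaris suum, as in the eosinophil model) dosed po in 0.5% MC/0.03% Tween 80 at 15 min before and 8, 24, 32 h after challenge. At 48 h, pentobarbital-anesthetized, tracheotomized, ventilated mice given ACh injection; lung resistance increase measured.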
# [28] = Cmax in Sprague-Dawley rat at 1 mg/kg, po; type: ADME, organism-based; design: dose 1 mg/kg, route oral; settings: in vivo; procedure, shortened: as §4
# [29] = Half life in cynomolgus monkey at 0.5 mg/kg, iv; type: ADME, organism-based, Macaca fascicularis; design: dose 0.5 mg/kg, route intravenous; settings: in vivo; procedure, shortened: as §1
# [30] = Half life in Beagle dog at 0.5 mg/kg, po; type: ADME, organism-based, Canis lupus familiaris; design: dose 0.5 mg/kg, route oral; settings: in vivo; procedure, shortened: as §2
# [31] = AUC in Sprague-Dawley rat at 1 mg/kg, po; type: ADME, organism-based; design: dose 1 mg/kg, route oral; settings: plasma; procedure, shortened: as §4
# [32] = Clearance in cynomolgus monkey at 0.5 mg/kg, iv; type: ADME, organism-based, Macaca fascicularis; design: dose 0.5 mg/kg, route intravenous; settings: in vivo; procedure, shortened: as §1
# [33] = Half life in Sprague-Dawley rat at 1 mg/kg, po; type: ADME, organism-based; design: dose 1 mg/kg, route oral; settings: in vivo; procedure, shortened: as §4
# [34] = molecular target: Integrin alpha-IIb/beta-3 (Homo sapiens) (UniProt P05106+P08514); test: Inhibition of integrin alpha2bbeta3 receptor dependent platelet aggregation at 16 uM
# Procedure, shortened: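 Platelet-rich plasma prepared from citrated blood of two volunteers. Compound in DMSO preincubated with PRP for 2 min at 37 °C, then aggregation induced with collagen; aggregation rate followed for 10 min.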
# [35] = Oral bioavailability in cynomolgus monkey at 0.5 mg/kg, po; type: ADME, organism-based, Macaca fascicularis; settings: in vivo; procedure, shortened: as §1
# T1 sequence (P05556 whole entry): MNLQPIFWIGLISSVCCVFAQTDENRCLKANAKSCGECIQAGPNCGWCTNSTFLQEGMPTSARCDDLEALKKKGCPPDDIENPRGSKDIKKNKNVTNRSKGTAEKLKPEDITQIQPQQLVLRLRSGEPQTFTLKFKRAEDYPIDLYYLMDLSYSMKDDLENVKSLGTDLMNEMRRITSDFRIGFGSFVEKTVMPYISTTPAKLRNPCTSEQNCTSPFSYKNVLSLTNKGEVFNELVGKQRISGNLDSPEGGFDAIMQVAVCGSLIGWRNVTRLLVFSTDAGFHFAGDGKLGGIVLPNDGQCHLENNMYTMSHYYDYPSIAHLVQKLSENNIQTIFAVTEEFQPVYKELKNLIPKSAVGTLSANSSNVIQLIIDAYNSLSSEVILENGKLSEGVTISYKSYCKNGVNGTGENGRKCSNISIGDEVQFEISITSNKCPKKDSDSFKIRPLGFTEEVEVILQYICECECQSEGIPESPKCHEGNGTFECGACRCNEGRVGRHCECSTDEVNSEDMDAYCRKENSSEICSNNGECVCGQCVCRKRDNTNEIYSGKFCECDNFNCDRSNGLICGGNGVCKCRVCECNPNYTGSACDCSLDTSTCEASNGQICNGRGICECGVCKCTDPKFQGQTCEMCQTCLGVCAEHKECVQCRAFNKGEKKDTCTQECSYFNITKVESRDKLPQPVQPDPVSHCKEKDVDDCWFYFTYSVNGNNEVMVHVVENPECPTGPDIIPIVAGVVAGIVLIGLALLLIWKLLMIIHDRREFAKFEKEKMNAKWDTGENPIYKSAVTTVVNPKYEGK
# T1 sequence (P13612 whole entry): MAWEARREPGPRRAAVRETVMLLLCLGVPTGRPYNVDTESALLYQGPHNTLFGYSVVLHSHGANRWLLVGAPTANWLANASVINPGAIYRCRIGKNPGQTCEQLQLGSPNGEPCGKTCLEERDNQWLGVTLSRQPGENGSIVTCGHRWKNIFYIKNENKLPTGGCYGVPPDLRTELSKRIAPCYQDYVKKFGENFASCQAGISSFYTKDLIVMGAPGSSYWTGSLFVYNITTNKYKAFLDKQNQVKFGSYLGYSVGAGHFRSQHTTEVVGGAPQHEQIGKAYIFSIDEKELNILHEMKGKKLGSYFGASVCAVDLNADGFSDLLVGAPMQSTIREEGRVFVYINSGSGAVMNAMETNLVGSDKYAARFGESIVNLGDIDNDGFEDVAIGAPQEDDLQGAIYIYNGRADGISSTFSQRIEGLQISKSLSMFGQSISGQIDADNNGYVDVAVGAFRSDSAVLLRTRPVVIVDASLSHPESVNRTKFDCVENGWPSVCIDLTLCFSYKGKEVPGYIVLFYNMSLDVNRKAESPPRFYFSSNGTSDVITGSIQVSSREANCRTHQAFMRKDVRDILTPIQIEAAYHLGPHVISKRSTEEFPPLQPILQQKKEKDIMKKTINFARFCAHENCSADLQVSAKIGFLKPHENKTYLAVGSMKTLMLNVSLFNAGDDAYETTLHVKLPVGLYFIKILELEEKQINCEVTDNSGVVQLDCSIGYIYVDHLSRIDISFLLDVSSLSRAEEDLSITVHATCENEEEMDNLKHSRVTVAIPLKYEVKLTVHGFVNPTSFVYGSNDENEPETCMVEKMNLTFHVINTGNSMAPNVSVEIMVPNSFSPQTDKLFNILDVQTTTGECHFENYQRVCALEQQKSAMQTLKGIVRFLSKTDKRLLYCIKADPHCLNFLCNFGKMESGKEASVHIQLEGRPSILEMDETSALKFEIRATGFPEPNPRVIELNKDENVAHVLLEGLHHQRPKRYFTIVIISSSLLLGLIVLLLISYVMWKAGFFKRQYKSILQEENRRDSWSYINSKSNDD
smiles,measurement,setting,value
CO[C@H]1C[C@@H](CO[C@H]2CC[C@H](C(=O)O)CC2)N(C(=O)Cc2cc(Cl)c(NC(=O)c3cn(C)c4ccccc34)cc2Cl)C1,Cmax,[1],431 ng/mL
same,Cmax,[2],1590 ng/mL
same,AUC,[3],6090 ng·h/mL
same,inhibition (INH),Mus musculus [4],53%
same,inhibition,[5],9%
same,IC50,Integrin alpha-4/beta-1 [6],5.4 nM
same,IC50,Integrin alpha-4/beta-1 [7],93 nM
same,AUC,[8],5140 ng·h/mL
same,bioavailability,[9],> 100%
same,AUC,[10],3480 ng·h/mL
same,concentration at 0.25 h,[11],6150 ng/mL
same,Activity,Mus musculus [12],Dose-dependent effect
same,inhibition,[13],41%
same,Activity,Mus musculus [14],Non-toxic
same,Activity,Mus musculus [15],Non-toxic
same,Activity,Cavia porcellus,Dose-dependent effect
same,ED50,"Cavia porcellus; po, read-out: ID50 (the source's name)",3 mg/kg
same,half-life,[16],2.1 h
same,clearance,[17],19.3 mL/min/kg
same,AUC,[18],6710 ng·h/mL
same,bioavailability,[19],91%
same,half-life,[20],5.5 h
same,half-life,[21],1 h
same,Vd,[22],0.164 L/kg
same,clearance,[23],1.7 mL/min/kg
same,Vd,[24],0.223 L/kg
same,Vd,[25],1.22 L/kg
same,AUC,[26],865 ng·h/mL
same,Activity,Mus musculus [27],83%
same,Cmax,[28],385 ng/mL
same,half-life,[29],6.3 h
same,half-life,[30],2 h
same,AUC,[31],975 ng·h/mL
same,clearance,[32],1.8 mL/min/kg
same,half-life,[33],1.5 h
same,inhibition,[34],10%
same,bioavailability,[35],68%
